We go through 5 compounds from ChEMBL document CHEMBL3044969, “Syntheses and biological activities of dihydro-5,6-dehydrokawain derivatives” (1996).

For experiment [1], the system named is Athelia rolfsii. Nature of the experiment: Antifungal activity against Athelia rolfsii assessed as growth inhibition at 1000 ppm by agar dilution method relative to control. The experiment is classed as functional. Particulars: Agroathelia rolfsii; read-out: GI. Put shortly: (§1)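 Pythium sp. and Corticium rolfsii were each grown on potato dextrose agar (1.5% agar) for 5 days at 27°C before testing. Growth inhibition was measured by agar dilution, following a previously reported method.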
(In agar dilution the substance is mixed into plates at graded concentrations.)

Experiment [2] deals with Pythium. Kind of experiment: Antifungal activity against Pythium sp. assessed as growth inhibition at 1000 ppm by agar dilution method relative to control. The class given is functional. Conditions: read-out: GI. Put shortly:
as §1

Experiment [3] concerns Coptotermes formosanus. Nature of the experiment: Insecticidal activity against Coptotermes formosanus assessed as increase in mortality at 0.1 to 1 mg/filter paper measured for 14 days. The class given is functional, organism-based. Put shortly:
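Termite mortality was counted in three replicates and the replicates were combined into a mean. Mortality is given as a percentage relative to an untreated control group of termites.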

For experiment [4], the system named is Pythium. Nature of the experiment: Antifungal activity against Pythium sp. assessed as growth inhibition at 100 ppm by agar dilution method relative to control. The class given is functional. Particulars: read-out: GI. Put shortly:
as §1

The test system of experiment [5] is Athelia rolfsii. Kind of experiment: Antifungal activity against Athelia rolfsii assessed as growth inhibition at 100 ppm by agar dilution method relative to control. The experiment is classed as functional. Particulars: Agroathelia rolfsii; read-out: GI. Put shortly: as §1
The test system of experiment [6] is Coptotermes formosanus. Kind of experiment: Insecticidal activity against Coptotermes formosanus assessed as increase in mortality at 1 mg/filter paper measured for 14 days relative to control. The class given is functional. Put shortly:
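The termite assay was run in three replicates, which were combined into a mean. Mortality is given as a percentage relative to the untreated control termite group.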

SMILES strings stand for the structures. The source made the active and inactive calls. The rule behind the calls is not given here.

Turning to `O=c1cc(O)cc(CCc2ccccc2)o1`, the inhibition of growth at 1000 ppm in experiment [1] and in experiment [2] was 100% in each case. In addition, in experiment [3], the outcome was inactive. Further, the inhibition of growth at 100 ppm came to 22% in experiment [4] and 44% in experiment [5].

What is called mortality is the share of the test organisms that died. For `COP(=S)(OC)Oc1cc(CCc2ccccc2)oc(=O)c1`, the inhibition of growth at 1000 ppm in experiment [1] was found to be 98%; in experiment [2], 88%. Further, the inhibition of growth at 100 ppm is 50% in experiment [4] and 91% in experiment [5]. The mortality in experiment [6] is on record as 93%.

For `COc1cc(/C=C/c2ccccc2)oc(=O)c1` [DESMETHOXYYANGONIN], the inhibition of growth at 1000 ppm in experiment [1] was determined as 54%; in experiment [2], 86%. Besides, the inhibition of growth at 100 ppm in experiment [4] worked out at 42%; in experiment [5] it was 0%.

Regarding `COc1cc(CCc2ccccc2)oc(=O)c1` [DIHYDRO-5,6-DEHYDROKAWAIN], the inhibition of growth at 1000 ppm stood at 96% in experiment [1] and 94% in experiment [2]. Further, the result in experiment [3] was inactive. For the same compound, the inhibition of growth at 100 ppm in experiment [4] stood at 72%; in experiment [5] it was 64%.

Turning to `CCOP(=S)(OCC)Oc1cc(CCc2ccccc2)oc(=O)c1`, the inhibition of growth at 1000 ppm in experiment [1] was 66%; in experiment [2] it was 44%. Besides, the results for the inhibition of growth at 100 ppm in experiment [4] and in experiment [5] were 18% and 57%, respectively. In experiment [6], the mortality was found to be 50%.
